The record followed here is ChEMBL document CHEMBL2040833, “Metabolism-based synthesis, biologic evaluation and SARs analysis of O-methylated analogs of quercetin as thrombin inhibitors” (Eur J Med Chem, 2012).

For assay [1], the target named is Thrombin (Oryctolagus cuniculus) (UniProt Q28731). Put plainly: Inhibition of thrombin in New Zealand rabbit plasma assessed as activated partial thromboplastin time at 100 uM after 3 mins by coagulometry. An outline of the steps:
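Sample in 80% ethanol; 10 µl sample and 50 µl PPP incubated with 50 µl APTT-activating agent 3 min at 37 °C, then 50 µl CaCl2 added; clotting time by coagulometer with commercial kit; prolongation scored.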

For assay [2] the target is unchanged. As to the kind of experiment: Inhibition of thrombin in New Zealand rabbit plasma assessed as thrombin time at 100 uM after 3 mins by coagulometry. An outline of the steps:
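Using citrated rabbit platelet-poor plasma, 40 µl PPP was held 3 min at 37 °C, then 40 µl thrombin solution and 20 µl sample (in 80% ethanol) were added for 3 min at 37 °C. Clotting time was measured by coagulometer with a commercial kit, and prolongation was scored.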

For assay [3] the target is unchanged. As to the kind of experiment: Inhibition of thrombin in New Zealand rabbit plasma assessed as fibrinogen level at 100 uM by coagulometry. In outline:
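Citrated rabbit platelet-poor plasma (3000 rpm 10 min). 10 µl PPP incubated with 90 µl imidazole buffer 3 min at 37 °C, then 50 µl FIB agent and 10 µl sample (in 80% ethanol) added; fibrinogen content read on coagulometer with commercial kit; reduction in FIB content scored.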

The target is the same in assay [4]. Put plainly: Inhibition of thrombin in New Zealand rabbit plasma assessed as prothrombin time at 100 uM by coagulometry. In outline: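 40 µl PPP preincubated 3 min at 37 °C, then 40 µl thromboplastin agent plus 20 µl sample (in 80% ethanol) added; clotting read by coagulometer with commercial kit; activity expressed as INR increase.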

Take `COc1cc(OC)c2c(=O)c(O)c(-c3ccc(O)c(O)c3)oc2c1`: in assay [1], the APTT came to 67.6 s. For the same compound, in assay [2], the TT is 21.8 s. In addition, the Activity in assay [3] came to 5.1 g/L. Besides, in assay [4], the PT came to 6.9 s.
In the same order, the values of `COc1ccc(-c2oc3cc(O)cc(OC)c3c(=O)c2O)cc1OC` are 49.3 s, 15.9 s, 7.9 g/L and 5.1 s.
In the same order, the values of `COc1c(-c2ccc(O)c(O)c2)oc2cc(O)cc(O)c2c1=O` are 50.2 s, 22.9 s, 4.7 g/L and 4.8 s.
In the same order, the values of `COc1c(-c2ccc(O)c(O)c2)oc2cc(O)cc(OC)c2c1=O` are 63.7 s, 20 s, 5.4 g/L and 5.7 s.
On to `COc1cc(O)c2c(=O)c(O)c(-c3ccc(OC)c(O)c3)oc2c1`, for which the APTT in assay [1] amounted to 46.2 s. Besides, the TT in assay [2] was 14.8 s. Further, in assay [3], the Activity amounted to 5.9 g/L. Further, in assay [4], the PT amounted to 7.4 s.
For `COc1ccc(-c2oc3cc(O)cc(O)c3c(=O)c2O)cc1OC`, in that order: 58.7 s, 9.9 s, 6.6 g/L and 5.8 s.
In the same order, the values of `O=c1c(O)c(-c2ccc(O)c(O)c2)oc2cc(O)cc(O)c12` are 30.3 s, 19.2 s, 5.8 g/L and 6.2 s.
For `COc1cc(O)cc2oc(-c3ccc(O)c(O)c3)c(O)c(=O)c12`, in that order: 49.2 s, 19.4 s, 5 g/L and 7.6 s.
Consider `COc1cc(-c2oc3cc(O)cc(OC)c3c(=O)c2O)ccc1O`, for which, in assay [1], the APTT is 57.6 s. Besides, in assay [2], the TT stood at 22.3 s. For the same compound, the Activity in assay [3] was determined as 6.2 g/L. Further, the PT in assay [4] came out at 5.8 s.
For `COc1cc(-c2oc3cc(O)cc(O)c3c(=O)c2O)ccc1O`, in that order: 82.3 s, 20.5 s, 5.4 g/L and 5.3 s.
In the same order, the values of `COc1cc(O)c2c(=O)c(OC)c(-c3ccc(OC)c(OC)c3)oc2c1` are 42.4 s, 14.2 s, 8.4 g/L and 5.4 s.
For `COc1cc(OC)c2c(=O)c(OC)c(-c3ccc(OC)c(OC)c3)oc2c1`, the APTT in assay [1] was determined as 40.3 s. Further, the TT in assay [2] is 11.6 s. Also, in assay [3], the Activity was 8.9 g/L. The PT in assay [4] was 5.2 s.
In the same order, the values of `COc1cc(O)c2c(=O)c(OC)c(-c3ccc(O)c(O)c3)oc2c1` are 54.7 s, 22.5 s, 7.3 g/L and 7.3 s.
For `COc1cc(O)c2c(=O)c(OC)c(-c3ccc(OC)c(O)c3)oc2c1`, in that order: 61.7 s, 14.9 s, 5.3 g/L and 6 s.
Regarding `COc1cc(O)c2c(=O)c(O)c(-c3ccc(O)c(O)c3)oc2c1`, in assay [1], the APTT stood at 72.6 s. Moreover, in assay [2], the TT turned out to be 23 s. In addition, in assay [3], the Activity amounted to 5.4 g/L. In addition, in assay [4], the PT was 6.8 s.
In the same order, the values of `COc1ccc(-c2oc3cc(O)cc(O)c3c(=O)c2O)cc1O` are 49.8 s, 16.6 s, 7.5 g/L and 6.9 s.
